In ChEMBL document CHEMBL5260824, “9-Deazapurines as Broad-Spectrum Inhibitors of the ABC Transport Proteins P-Glycoprotein, Multidrug Resistance-Associated Protein 1, and Breast Cancer Resistance Protein” (J Med Chem, 2017):

What was measured:
MDCK-II = assay: Antiproliferative activity against dog MDCK-II cells assessed as reduction in cell viability measured for 72 hrs bt MTT assay; assay type: functional; settings: Canis lupus familiaris
H69AR = assay: Potentiation factor, ratio of GI50 for daunorubicin resistant human NCI-H69AR cells expressing MRP1 cells to GI50 for reversal of daunorubicin resistance in human NCI-H69AR cells assessed as daunorubicin GI50 at 10 uM (reference value: 1 uM); assay type: functional
Method in brief: (§1)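 Reversal assay: resistant lines (A2780/ADR, H69AR, MDCK II BCRP) and parental lines seeded as for MTT assay with modulator solutions of 1, 10 and 100 µM added (final 0.1, 1, 10 µM) and daunorubicin (P-gp, MRP1) or SN-38 (BCRP) at final 10 nM–10 µM. 72 h, MTT read-out; GI50 by variable-slope fit. Resistance factor = resistant/sensitive GI50; potentiation factor = GI50 without/with modulator.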

[1] = Potentiation factor, ratio of GI50 for SN-38 resistant dog MDCK-II-BCRP cells expressing BCRP cells to GI50 for reversal of SN-38 resistance in dog MDCK-II-BCRP cells assessed as SN-38 GI50 at 10 uM (reference value: 1 uM); assay type: functional, Canis lupus familiaris; method in brief: as §1

`N#Cc1cn(CCCc2ccccc2)c2c(N3CCN(CCc4c[nH]c5ccccc45)CC3)ncnc12` gave a GI50 (MDCK-II) of 37.2 µM, a PF (H69AR) of 8.6 and a PF [1] of 28.
